Assay results from ChEMBL document CHEMBL1122307, “Mitomycin C and porfiromycin analogues with substituted ethylamines at position 7” (J Med Chem, 1983).
Several values for one entry are separate records, joined by “and”; a condition that tells them apart may be missing. Equal values may be shown once.

Experiments:
P388 [1] = assay: Optimal dose required for antitumor activity against P-388 murine leukemia cells in mice.; assay type: functional, Mus musculus
In short: (§1)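 P-388 ascites leukemia, 10⁶ cells implanted ip in female CDF₁ mice. Six mice per dose, with 10 saline-injected controls. A six-mouse mitomycin C group was run at each dose in the same experiment. % T/C = median survival time treated/control × 100 at the optimal dose. MED is the lowest dose giving T/C ≥ 125.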

[2] = Therapeutic ratio as optimal dose/minimal effective dose; assay type: ADME; details: mouse, p388; read-out: TR
P388 [3] = assay: Maximum % T/C with mitomycin C against P-388 murine leukemia cells in mice.; assay type: functional, Mus musculus; in short: as §1
[4] = Partition coefficient (logP); assay type: physicochemical; details: octanol/water
P388 [5] = assay: Maximum % T/C against P-388 murine leukemia cells in mice.; assay type: functional, Mus musculus; in short: as §1
P388 [6] = assay: Minimum effective dose required for antitumor activity against P-388 murine leukemia cells; assay type: functional; details: Mus musculus, read-out: MED; in short: as §1
P388 [7] = assay: Leukopenia % change in WBC at optimal dose on 3rd day.; assay type: functional, Mus musculus
L1210 [8] = assay: Maximum % T/C against L-1210 leukemia cells in mice.; assay type: functional, Mus musculus
In short: (§2)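 L-1210 leukemia in mice, run by the standard NCI protocol with one dose on day 1. % T/C is based on survival. Repeated assays are reported as both values.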

L1210 [9] = assay: Minimum effective dose required for antitumor activity against L-1210 leukemia cells in mice.; assay type: functional; details: Mus musculus, read-out: MED; in short: as §2
L1210 [10] = assay: Optimal dose required for antitumor activity L-1210 leukemia cells in mice.; assay type: functional, Mus musculus; in short: as §2
B16 [11] = assay: (§3) Average weight change after ip administration in B-16 melanoma in mice (dose mg/kg/day); assay type: functional, Mus musculus
In short: (§4)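 B-16 melanoma in mice, run by the standard NCI protocol. Drug given ip on days 1, 4 and 7, ten mice per dose. Read-outs were median survival time as % T/C of controls and average body-weight change in g.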

B16 [12] = assay: (§5) Median survival time (% T/C) after ip administration in B-16 melanoma in mice (dose mg/kg/day); assay type: functional, Mus musculus; in short: as §4
B16 [13] = assay: Average weight change after ip administration of in B-16 melanoma in mice (dose mg/kg/day); assay type: functional, Mus musculus; in short: as §4
B16 [14] = assay: as §3; assay type: functional, Mus musculus; in short: as §4; remark: listed apart in the source
B16 [15] = assay: as §5; assay type: functional, Mus musculus; in short: as §4; remark: listed apart in the source
B16 [16] = assay: Average weight change after ip administration inB-16 melanoma in mice (dose mg/kg/day); assay type: functional, Mus musculus
In short: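 Mice bearing B-16 melanoma were tested under the standard NCI protocol at Arthur D. Little. Compound was injected ip on days 1, 4 and 7, with ten mice per dose. Average body-weight change is reported in g. Alongside it, median survival time was given as % T/C and cures as tumor-free survivors on day 45.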

B16 [17] = assay: as §5; assay type: functional; in short: as §4
B16 [18] = assay: Tumor free survivors on 45th day after ip administration in B-16 melanoma in mice (dose mg/kg/day); 0
B16 [19] = assay: as §5; assay type: functional; in short: as §4; remark: listed apart in the source
B16 [20] = assay: Tumor free survivors on 45th day after ip administration of in B-16 melanoma in mice (dose mg/kg/day); 0

Compound | Dose (P388 [1]) [mg/kg] | selectivity ratio [2] | T/C (P388 [3]) [%] | logP [4] | T/C (P388 [5]) [%] | minimal effective dose (P388 [6]) [mg/kg] | Change in WBC (P388 [7]) [%] | T/C (L1210 [8]) [%] | minimal effective dose (L1210 [9]) [mg/kg] | Dose (L1210 [10]) [mg/kg] | Average weight change (B16 [11]) | T/C (B16 [12]) | Average weight change (B16 [13]) [g] | Average weight change (B16 [14]) [g] | T/C (B16 [15]) [%] | Average weight change (B16 [16]) [g] | T/C (B16 [17]) | Cures (B16 [18]) | T/C (B16 [19]) [%] | Cures (B16 [20])
COC12[C@@H]3N[C@@H]3CN1C1=C(C(=O)C(NCCc3ccccc3)=C(C)C1=O)[C@@H]2COC(N)=O (stereo not given in full) | 25.6 | 16 | 194 | 2.48 | – | – | – | – | – | – | – | – | – | – | – | – | – | – | – | –
COC12[C@@H]3N[C@@H]3CN1C1=C(C(=O)C(NCCc3ccc(O)c(O)c3)=C(C)C1=O)[C@@H]2COC(N)=O (stereo not given in full) | 12.8 | 1 | 233 | – | 139 | 12.8 | – | – | – | – | – | – | – | – | – | – | – | – | – | –
COC12[C@@H]3N[C@@H]3CN1C1=C(C(=O)/C(=N/CCO)C(C)=C1O)[C@@H]2COC(N)=O (stereo not given in full) | 25.6 | 16 | 228 | -0.81 | 228 | 1.6 | -38 | – | – | – | – | – | – | – | – | – | – | – | – | –
COC12[C@@H]3N[C@@H]3CN1C1=C(C(=O)/C(=N/CCF)C(C)=C1O)[C@@H]2COC(N)=O (stereo not given in full) | 6.4 | 16 | 268 | 0.18 | >316 | 0.4 | – | – | – | – | – | – | – | – | – | – | – | – | – | –
COC(C/N=C1/C(=O)C2=C(C(O)=C1C)N1C[C@H]3N[C@H]3C1(OC)[C@H]2COC(N)=O)OC (stereo not given in full) | 6.4 | 8 | 224 | – | 200 | 0.8 | -44 | 151 | 6 | 24 | – | – | – | – | – | – | – | – | – | –
COC12[C@@H](COC(N)=O)C3=C(C(O)=C(C)/C(=N\CCS)C3=O)N1C[C@@H]1[C@H]2N1C (stereo not given in full) | 25.6 | 8 | 268 | – | 179 | 3.2 | – | 129 | 12 | 48 | – | – | – | – | – | – | – | – | – | –
CCSCC/N=C1/C(=O)C2=C(C(O)=C1C)N1C[C@H]3N[C@H]3C1(OC)[C@H]2COC(N)=O (stereo not given in full) | 12.8 | 8 | 268 | 1.66 | 205 | 1.6 | – | 141 | 12 | 24 | -1.2 g and -0.8 g | 190% and 175% and 144% | -1.7 | – | – | – | – | – | – | –
COC12[C@@H](COC(N)=O)C3=C(C(=O)C(C)=C(NCCCl)C3=O)N1C[C@@H]1[C@H]2N1C (stereo not given in full) | 51.2 | 8 | >300 | – | – | – | – | – | – | – | – | – | – | – | – | – | – | – | – | –
COC12[C@@H]3N[C@@H]3CN1C1=C(C(=O)C(NCCCl)=C(C)C1=O)[C@@H]2COC(N)=O (stereo not given in full) | 12.8 | 8 | 245 | 0.74 | – | – | -7 | – | – | – | – | – | – | – | – | – | – | – | – | –
COC12[C@@H]3N[C@@H]3CN1C1=C(C(=O)/C(=N/CCS)C(C)=C1O)[C@@H]2COC(N)=O (stereo not given in full) | 12.8 | 64 | 181 | 0.63 | 313 | 0.2 | -35 | 168 | 1.6 | 9.6 | -0.5 g | 218% | – | -0.5 | 190 | – | – | – | – | –
COC12[C@@H]3N[C@@H]3CN1C1=C(C(=O)/C(=N/CCN3CCOCC3)C(C)=C1O)[C@@H]2COC(N)=O (stereo not given in full) | 25.6 | 4 | 211 | – | 150 | 6.4 | – | 132 | 48 | 96 | – | – | – | – | – | – | – | – | – | –
CCN1CCCC1C/N=C1/C(=O)C2=C(C(O)=C1C)N1C[C@H]3N[C@H]3C1(OC)[C@H]2COC(N)=O (stereo not given in full) | 12.8 | 16 | 211 | – | 217 | 0.8 | -29 | – | – | – | – | – | – | – | – | – | – | – | – | –
CCSCC/N=C1/C(=O)C2=C(C(O)=C1C)N1C[C@@H]3[C@@H](N3C)C1(OC)[C@H]2COC(N)=O (stereo not given in full) | 25 | 4 | 322 | – | 200 | 6.4 | – | 143 | 24 | 48 | – | – | – | – | – | – | – | – | – | –
COC12[C@@H]3N[C@@H]3CN1C1=C(C(=O)/C(=N/CCN3CCCC3)C(C)=C1O)[C@@H]2COC(N)=O (stereo not given in full) | 12.8 | 32 | 211 | – | 194 | 0.4 | -64 | 125 | 5 | 5 | – | – | – | – | – | – | – | – | – | –
COC12[C@@H]3N[C@@H]3CN1C1=C(C(=O)/C(=N/CCc3ccc(O)cc3)C(C)=C1O)[C@@H]2COC(N)=O (stereo not given in full) | 25.6 | 16 | 288 | – | 218 | 1.6 | – | 125 | 12 | 48 | – | – | – | – | – | – | – | – | – | –
CC/N=C1/C(=O)C2=C(C(O)=C1C)N1C[C@H]3N[C@H]3C1(OC)[C@H]2COC(N)=O (stereo not given in full) | 12.8 | 32 | 322 | 0.35 | 250 | 0.8 | – | – | – | – | – | – | – | – | – | – | – | – | – | –
COC12[C@@H]3N[C@@H]3CN1C1=C(C(=O)/C(=N/CCN)C(C)=C1O)[C@@H]2COC(N)=O (stereo not given in full) | 3.3 | 8 | 156 | -0.84 | 178 | 0.4 | – | – | – | – | – | – | – | – | – | – | – | – | – | –
COCC/N=C1/C(=O)C2=C(C(O)=C1C)N1C[C@H]3N[C@H]3C1(OC)[C@H]2COC(N)=O (stereo not given in full) | 12.8 | 16 | 268 | -0.12 | 205 | 0.8 | -57 | 143 | 6 | 12 | -0.4 g | 190% | -2 | -1.7 | – | – | – | – | – | –
COC12[C@@H]3N[C@@H]3CN1C1=C(C(=O)C(NCCC#N)=C(C)C1=O)[C@@H]2COC(N)=O (stereo not given in full) | 6.4 | 16 | 268 | -0.49 | 232 | 0.4 | -40 | 130 | 3 | 12 | – | – | – | – | – | – | – | – | – | –
COC12[C@@H]3N[C@@H]3CN1C1=C(C(=O)C(NCCN(C)C)=C(C)C1=O)[C@@H]2COC(N)=O (stereo not given in full) | 12.8 | 32 | 161 | – | 233 | 0.4 | – | 136 | 6 | 12 | – | – | – | – | – | – | – | – | – | –
COC12[C@@H]3N[C@@H]3CN1C1=C(C(=O)C(N[C@@H]3CC3c3ccccc3)=C(C)C1=O)[C@@H]2COC(N)=O (stereo not given in full) | 25.6 | 16 | 233 | – | 200 | 1.6 | – | – | – | – | – | – | – | – | – | – | – | – | – | –
CO[C@@]12[C@H](COC(N)=O)C3=C(C(=O)C(C)=C(N)C3=O)N1C[C@@H]1N[C@@H]12 [MITOMYCIN] | 3.2 | 16 | – | – | 161 | – | -42 | 124 | 3 | 3 | -1.1 g | – | -2.2 | – | – | -0.7 | 160% and 127% | 0 | 190 | 0
